Screening data deposited in PubChem by The Scripps Research Institute Molecular Screening Center.
M4 antag – human M4 muscarinic receptor antagonists, primary screen, CHO cells, Fluo-8 calcium fluorescence. Muscarinic acetylcholine receptor M4 (Homo sapiens), P08173. CHO-hM4 cells, ACh EC80. inhibition, % at 3 µM. 360,000 tested, 0.73% active. AID 624125, 2012;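 active = inhibition above its plate's cutoff, the mean inhibition of sample wells plus 3 SD, cut at about 27% in these data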;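 note: 0% = acetylcholine EC80 with DMSO and 100% = DMSO without agonist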
Target sequence (P08173 whole entry, looked up): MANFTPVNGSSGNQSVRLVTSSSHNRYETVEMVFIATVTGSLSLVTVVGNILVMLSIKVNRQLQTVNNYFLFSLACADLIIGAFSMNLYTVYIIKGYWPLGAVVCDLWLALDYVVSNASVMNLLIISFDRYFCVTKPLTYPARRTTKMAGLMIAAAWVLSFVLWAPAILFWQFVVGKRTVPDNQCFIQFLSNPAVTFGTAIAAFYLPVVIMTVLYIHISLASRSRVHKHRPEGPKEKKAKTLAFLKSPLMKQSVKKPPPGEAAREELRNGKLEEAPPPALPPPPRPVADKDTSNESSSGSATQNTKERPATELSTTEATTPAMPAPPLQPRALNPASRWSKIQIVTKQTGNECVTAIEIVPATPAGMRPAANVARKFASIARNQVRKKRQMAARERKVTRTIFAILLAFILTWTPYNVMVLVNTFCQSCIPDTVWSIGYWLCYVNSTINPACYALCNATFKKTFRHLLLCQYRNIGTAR
TAAR1 agonist – human TAAR1 agonists, primary screen, Fluo-8 calcium fluorescence, CHO RD-HGA16 cells. Trace amine-associated receptor 1 (Homo sapiens), Q96RJ0. vehicle wells 0%, saturating PEA agonist 100%. 360,000 tested, 0.99% active. activation, % at 3 µM. AID 624467, 2012;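 active = activation above the mean activation of all test compounds in the run plus 3 SD, cut at about 38% in these data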
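Assay system: CHO-derived RD-HGA16 cells with stable Gα16 and human TAAR1; timing: 17-24 h seeding, 75 min 37 °C dye, 30 min RT; read-out: % activation from peak over basal fluorescence ratio, DMSO-to-PEA scaled; measured by: kinetic Fluo-8 calcium fluorescence; benchmarks: low control DMSO, high control PEA (EC100); doses: 3 µM single concentration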
TAAR1 antag – human TAAR1 antagonists, primary screen, Fluo-8 calcium fluorescence, CHO RD-HGA16 cells. Trace amine-associated receptor 1 (Homo sapiens), Q96RJ0. antagonist. inhibition, % at 3 µM. 360,000 tested, 1.5% active;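 active = inhibition above a per-plate cutoff, the mean inhibition of test compounds on that plate plus 3 SD, cut at about 49% in these data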;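 note: 0% = DMSO plus EC80 beta-PEA response and 100% = DMSO alone without agonist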
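Assay system: RD-HGA16 CHO cells with stable hTAAR1 and Gα16 / Reagent: EC80 β-phenethylamine stimulus / Doses: 3 µM, single point / Timing: dye loading 75 min at 37 °C, then 30 min room temperature / Measured by: Fluo-8 intracellular calcium dye fluorescence, real-time kinetic reads / Controls: vehicle wells and EC80 agonist wells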
M4 PAM – human M4 muscarinic receptor positive allosteric modulators, primary screen, CHO-K1 cells, Fluo-8 calcium fluorescence; AID 624126, 2012; Muscarinic acetylcholine receptor M4 (Homo sapiens), P08173; activation, % at 3 µM; CHO-K1 hM4/Gqi5, ACh EC20; 0% = ACh EC20, 100% = maximal ACh; 360,000 tested, 0.4% active;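 active = activation above its plate's cutoff, the mean activation of sample wells plus 3 SD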
M4 ag – human M4 muscarinic receptor agonists, primary screen, CHO-K1 cells, Fluo-8 calcium fluorescence; CHO-K1 hM4/Gqi5; vehicle 0%, full acetylcholine response 100%; 360,000 tested, 0.14% active; activation, % at 3 µM;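 active = activation above the run mean over all test wells plus 3 SD, cut at about 32% in these data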;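 note: peak over basal fluorescence ratio per well then scaled between controls; 0% = DMSO wells and 100% = acetylcholine at EC100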
Active calls of the source: *; . = no result shown. An excerpt weighted towards active compounds, which were near 3% of everything screened.

SMILES	M4 antag	TAAR1 agonist	TAAR1 antag	M4 PAM	M4 ag
COc1ccc(N2C(=O)c3[nH]nc(-c4ccccc4)c3C2c2ccc(Br)cc2)cc1 (configuration not stated)	.	14	-7	.	.
CCOC(=O)CN1C(=O)NC(C)(c2ccc(OC(F)F)cc2)C1=O (configuration not stated)	-2	15	-14	-1	2
CC(=O)Nc1cc(-c2ccsc2)cn2c(-c3ccc(F)cc3)cnc12	13	5	13	-1	1
CC(C)C[C@H]1CNC(=O)C(=O)N1CC1CCN(CC2CCC(C(C)(C)C)CC2)CC1 (some centres not stated)	14	-1	-25	-10	0
COc1ccc(N2C(=S)NC3CS(=O)(=O)CC32)cc1 (configuration not stated)	28*	0	4	-26	0
COc1ccccc1N(CC(=O)NCCSCc1ccccc1)S(=O)(=O)c1ccccc1	-1	7	65*	-10	13
Cc1ccccc1C(=O)NC1CCN(CC(=O)Nc2c(C)cccc2C)CC1	-7	0	-1	29*	3
CC1(C)c2[nH]c3ccccc3c2C[C@@H]2C(=O)N(Cc3ccccc3Cl)C(=O)N21	12	13	49*	1	5
CCCCCC(=O)OCc1ccc(C2=CC(=O)CC(C)(C)C2=O)cc1	-10	2	22	-1	5
O=C(Nc1ccccc1)c1cc(C2CCCCN2C(=O)CCc2ccccc2)on1 (configuration not stated)	-6	6	3	-4	4
CCN(CC)c1ccc(S(=O)(=O)N2CCOCC2)cc1NC(=O)COC(=O)/C=C/c1ccco1	11	10	54*	-7	17
CCCCC[C@H](O)/C=C/[C@H]1CCC(=O)[C@@H]1CCCCCCC(=O)N1CCCCC1CO (some centres not stated)	25	23	71*	-15	26
COc1ccc(OC)c(NC(=O)C(=O)NNC(=O)C23CC4CC(CC(C4)C2)C3)c1	2	54*	-19	1	23
COc1ccc(-c2c(C(=O)c3ccccc3)[nH]c(N)c2C(=O)NCCc2c[nH]c3ccccc23)cc1	.	4	23	.	.
COC(=O)C1=C(C)N(Cc2ccccc2C(F)(F)F)C(=NCc2ccc3c(c2)OCO3)NC1c1cccc(C(F)(F)F)c1 (configuration not stated)	.	5	0	.	.
CCCCCCNC(=O)C(C#N)c1nc2ccccc2nc1N1CCCC1 (configuration not stated)	-2	4	51*	-1	0
COc1ccc(Nc2ncnc3sccc23)cc1OC	2	0	-7	0	1
O=C1c2ccccc2C(c2nnnn2-c2ccc3c(c2)OCCO3)N1CCOc1ccccc1 (configuration not stated)	-12	1	4	1	3
O=C(C1=C[C@H](c2csc3ccccc23)C[C@H](OCCCCO)O1)N1CCN(Cc2ccc3c(c2)OCO3)CC1	4	24	60*	-3	20
O=C(Nc1ccccc1N1CCCC1)c1ccc([N+](=O)[O-])cc1Cl	-16	12	-4	25*	1
Cc1ccc(C(=O)Nc2ccc(Cc3ccncc3)cc2)cc1[N+](=O)[O-]	-2	15	60*	-9	15
COC(=O)c1ccc(CN2CCC(CO)(Cc3ccccc3Cl)CC2)cc1	27*	2	23	-24	2
Clc1ccc2[nH]cc(-c3nnnn3-c3ccc4ccccc4c3)c2c1	21	8	49*	-13	2
O=C1C2C3C=CC(C3)C2C(=O)N1CCc1ccccc1 (configuration not stated)	-6	0	-5	1	2
O=C(CNC(=O)C1COc2ccccc2O1)N/N=C/c1ccc(O)cc1O (configuration not stated)	-10	41*	-19	-3	1
SMILES	M4 antag	TAAR1 agonist	TAAR1 antag	M4 PAM	M4 ag
COc1ccc(NC(=O)CS(=O)CC(=O)Nc2cc(Cl)ccc2OC)cc1 (configuration not stated)	5	2	7	12	1
CN(C)c1ccc(C=C2SC(=S)N(Cc3ccco3)C2=O)cc1	21	44*	53*	-10	14
c1ccc(-c2nc(-n3nc4ccccc4n3)nc3ccccc23)cc1	7	5	65*	2	1
CCOC(=O)N=Nc1c(O)n(C)c2ccccc12	0	-1	-7	0	0
CC(C)(CNC(=S)NCCc1ccccc1)CNC(=S)NCCc1ccccc1	26	46*	62*	-16	18
O=C(Nc1ncc(Cc2ccc(SC(F)F)cc2)s1)c1ccccc1	0	44*	31	-1	1
Nc1ncnc2c1ncn2[C@@H]1O[C@H](C(=O)N[C@H](CO)Cc2ccc(O)cc2)[C@@H](O)[C@H]1O	0	0	8	0	1
O=C(C[C@H]1CC[C@@H](NC(=O)C2CC2)[C@@H](CO)O1)NCc1ccccc1Cl	8	2	2	0	0
O=C1N=c2ccccc2=C1c1sc(NS(=O)(=O)c2ccccc2)nc1O	0	8	-5	28*	-1
c1coc(CN(Cc2ccco2)c2ncnc3c2oc2ccccc23)c1	37*	.	.	-23	7
CN(C)C1=NC[C@H](Cc2ccccc2)N1CCCC1CCCCC1	10	48*	5	-20	20
COC(=O)C1=C(C)N(Cc2ccccc2C(F)(F)F)C(=NCc2ccc3c(c2)OCO3)NC1c1ccc(C(F)(F)F)cc1 (configuration not stated)	.	5	16	.	.
CC(=O)c1cc2c(cc1C)CCCC2(C)C	-4	1	-4	-1	1
COc1cccc(S(=O)(=O)Nc2cccc(C(=O)N3CCOCC3)c2)c1	36*	1	-3	-17	1
O=[S@]1Oc2ccccc2-c2ccccc21	10	51*	12	0	1
O=C(NCCN1CCOCC1)N1c2ccccc2Sc2ccccc21	38*	9	-8	-15	1
COC(=O)CCCn1cc(CN2CC(N3CCN(C4CCN(C)CC4)CC3)CS2(=O)=O)nn1 (configuration not stated)	4	7	-18	13	0
COC(=O)C1=C(C)N(Cc2ccc(C(F)(F)F)cc2)C(=NCc2ccc(OC)cc2)NC1c1ccccc1C(F)(F)F (configuration not stated)	.	14	-15	.	.
c1ccc(-c2nc3ccccc3nc2-c2ccc(CN3CCC4(CC3)CNc3ccccc34)cc2)cc1	.	-2	-1	.	.
O=C(N/N=C/c1c(O)ccc2ccccc12)c1cccc(C(F)(F)F)c1	2	58*	62*	-6	11
